The chains are these.
B1: tRNA (parent)
chain: GUUCCGUUGGCGUAAUGGUAACGCGUCUCCCUCCUAAGGAGAAGACUGCGGGUUCGAGUCCCGUACGGAACG

This sample holds only a part of the variants without activity.

The variants in this data set derive from B1. The experiment in a line: yeast fitness relative to wild type (ratio to wild type); higher = fitter; tRNA-Arg(CCU), competitive growth, 37 C, YPD. An outline of the steps: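 Genotype frequency changes were the basis for Darwinian fitness relative to wild type. The frequencies came from 100-nucleotide paired-end sequencing of gene amplicons from the start population and each end population of pooled yeast strains with tRNA-Arg(CCU) gene variants at the native locus. Competition ran in YPD at 37°C for 24 hours in six replicates, genotypes needed ≥ 100 starting reads, and estimates < 0.5 were set to 0.5.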
Regarding U7C C31A U35G A42G, the yeast fitness is 0.591.

Turning to U7C G41A A42C G50C A69C, the yeast fitness was found to be 0.527.

With U7C U26A U54C, the yeast fitness is no more than 0.5.

For the variant U7C C29U C31A C66G G67U, the yeast fitness was no more than 0.5.

As for U7C G23A G56C G68A, the yeast fitness is no more than 0.5.

For U7C G10A C24G, the yeast fitness was no more than 0.5.

In the case of U7C G9C U28C G41A, the yeast fitness is no more than 0.5.

U7C C11G U32G C61U: the yeast fitness amounted to 0.59.

Regarding U7C C11U U32C G39C G67C, the yeast fitness was no more than 0.5.

Consider U7C G12A C31U U47C, for which the yeast fitness is no more than 0.5.

Consider U7C A20G A69C, for which the yeast fitness turned out to be 0.594.

Turning to U7C C29G C49U U64A G68A, the yeast fitness is no more than 0.5.

With U7C A15G G51C A57U, the yeast fitness is no more than 0.5.

For the variant U7C U13G C30U, the yeast fitness was no more than 0.5.

Turning to U7C A15C G25A G38A A45G G52A C61G, the yeast fitness is no more than 0.5.

Consider U7C A14G C29U C31U C33U C49U, for which the yeast fitness is no more than 0.5.

Consider U7C G12A C24U, for which the yeast fitness was no more than 0.5.

In the case of U7C C24U C31A A42G U54A C55G, the yeast fitness is no more than 0.5.

For U7C C33G A37U A40C A69U, the yeast fitness was 0.533.

Regarding U7C G10C C61G C62U, the yeast fitness is no more than 0.5.

As to U7C C46A U64C, the yeast fitness came to 0.545.

With U7C G38C, the yeast fitness turned out to be 0.715.

With U7C G38A, the yeast fitness was determined as 0.881.

With U7C G52A, the yeast fitness amounted to 0.69.

Turning to U7C U8C A21U A36U A37C, the yeast fitness was no more than 0.5.

As to U7C U32A U53A, the yeast fitness stood at 0.576.

Regarding U7C C27G C33G G44A C61G, the yeast fitness was no more than 0.5.

As to U7C C30U G39C U64C, the yeast fitness is no more than 0.5.

In the case of U7C U54G, the yeast fitness worked out at 0.535.

Take U7C U54C: the yeast fitness is 0.821.

Consider U7C C24U A42G U54A C55G, for which the yeast fitness is no more than 0.5.

As to U7C A15U G39A, the yeast fitness is 0.623.

For U7C C30G A40C A42G, the yeast fitness is 0.534.

As to U7C C30A U54A A57C, the yeast fitness was no more than 0.5.

In the case of U7C A21G C49U, the yeast fitness amounted to 0.722.

For U7C C22U U53A, the yeast fitness was found to be 0.71.

With U7C U8C, the yeast fitness was 0.976.

Take U7C U8G: the yeast fitness was 0.697.

For the variant U7C U64G, the yeast fitness was determined as 0.809.

For the variant U7C G12A U13C U26C C61U G63A, the yeast fitness stood at 0.596.

For the variant U7C C27U G48A C55A G63A, the yeast fitness was no more than 0.5.

As to U7C A14G G23A G25A A36U A43U, the yeast fitness is no more than 0.5.

In the case of U7C U16G G17A C49U C62A, the yeast fitness turned out to be 0.506.

With U7C C33U G39C G58A, the yeast fitness is no more than 0.5.

U7A U54A U59C U64C: the yeast fitness was no more than 0.5.

For the variant U7C C22G, the yeast fitness is 0.842.

For the variant U7C C49A, the yeast fitness amounted to 0.732.

In the case of U7C C49G, the yeast fitness is 0.774.

In the case of U7C C11G C24U G48A C66U A70C, the yeast fitness was no more than 0.5.

Take U7C C55A G67A: the yeast fitness is no more than 0.5.

For the variant U7C U19C C34U G52A U59A, the yeast fitness stood at 0.678.

As to U7C G25A U47C U64G G68C, the yeast fitness was no more than 0.5.

For U7C C31U A43G U59A, the yeast fitness turned out to be 0.505.

Regarding U7C C11G C24U G48A C66U, the yeast fitness was no more than 0.5.

Turning to U7C C34A U59A, the yeast fitness is no more than 0.5.

Turning to U7C A43C C55U, the yeast fitness was determined as 0.543.

In the case of U7C A21U C22A C49U G50C A69U, the yeast fitness was no more than 0.5.

For U7C C29G G58C G67C, the yeast fitness was no more than 0.5.

In the case of U7C A14U C24G C30U A43G, the yeast fitness is no more than 0.5.

Consider U7C A15G, for which the yeast fitness turned out to be 0.793.

Consider U7C A14C G51A, for which the yeast fitness was no more than 0.5.

As for U7C A37C A40C A45U A57C A70U, the yeast fitness was found to be 0.555.

Take U7C A15C G38A A45G G52A C61G C66U: the yeast fitness is no more than 0.5.

On to U7C U16G A20G U26C C49G, for which the yeast fitness was no more than 0.5.

For the variant U7C C29G A40U, the yeast fitness was found to be 0.665.

As to U7C A15C A40G U53G, the yeast fitness was no more than 0.5.

On to U7C C29U U47A C62G, for which the yeast fitness was no more than 0.5.

With U7C C11G U13G C30U A70C, the yeast fitness was no more than 0.5.

On to U7C C27A C66A, for which the yeast fitness is no more than 0.5.

In the case of U7G A15C, the yeast fitness is 0.653.

For U7C U19A C29A, the yeast fitness was no more than 0.5.

Turning to U7C U28A G67A, the yeast fitness was 0.528.

In the case of U7C U28A C34U C61U, the yeast fitness was no more than 0.5.

Regarding U7C G12A C24U C49A, the yeast fitness is no more than 0.5.

For the variant U7C U8A G23A, the yeast fitness is no more than 0.5.

Take U7C C31G G38C A43U C62G: the yeast fitness is no more than 0.5.

U7C C33U G58A C66A: the yeast fitness was no more than 0.5.

Take U7C C31G U32C G48C G50A A65U: the yeast fitness was no more than 0.5.

U7C C11U C31U C33G C49A G51A: the yeast fitness is no more than 0.5.

Take U7C C30U G39C: the yeast fitness was no more than 0.5.

On to U7C C49G A69C, for which the yeast fitness was 0.58.

U7C A15G C61G C66U A69U: the yeast fitness was no more than 0.5.

In the case of U7C G25C U47C, the yeast fitness amounted to 0.622.

In the case of U7C C30G, the yeast fitness stood at 0.579.

As to U7C C30A, the yeast fitness worked out at 0.794.

Regarding U7C A20G, the yeast fitness is 0.819.

On to U7C A20U, for which the yeast fitness amounted to 0.722.

Take U7C G12A A45C C61G A65C: the yeast fitness is no more than 0.5.

With U7C C27A A69U, the yeast fitness was no more than 0.5.

Take U7C G41A A42C G50C C62G: the yeast fitness was no more than 0.5.

As for U7C C33U A65U, the yeast fitness was no more than 0.5.

Take U7C G38C C49A A70C: the yeast fitness is no more than 0.5.

Turning to U7C C24U, the yeast fitness is 0.855.

For U7C C24A C29G, the yeast fitness turned out to be 0.594.

As to U7C C30G U54C C61G, the yeast fitness was no more than 0.5.

As to U7C G50A, the yeast fitness amounted to 0.684.

In the case of U7C C30U C34A G52C, the yeast fitness is no more than 0.5.

U7C U32G C49U: the yeast fitness is no more than 0.5.

Turning to U7C U13C, the yeast fitness was 0.836.

As to U7G A14G A20G U35G A43G U59A, the yeast fitness is no more than 0.5.

Consider U7C C27U C60A, for which the yeast fitness was no more than 0.5.

With U7C A42C G58A, the yeast fitness was no more than 0.5.

For U7C C30G A40U A70U, the yeast fitness is no more than 0.5.

Turning to U7C C46G, the yeast fitness was found to be 0.943.

For the variant U7C C46U, the yeast fitness is 0.884.

Turning to U7C A14U G25C G39U C62G A65U, the yeast fitness is no more than 0.5.

As to U7C A69U, the yeast fitness is 0.913.

For the variant U7C G18A C31A, the yeast fitness is 0.541.

For U7C U26C U53A, the yeast fitness was no more than 0.5.

Consider U7C C30G G39A G41U G51C G52A, for which the yeast fitness is no more than 0.5.

As to U7C U35C G52A, the yeast fitness is no more than 0.5.

For the variant U7C G18A U35A A43U U54C A65G, the yeast fitness was no more than 0.5.

Regarding U7C C34U A70G, the yeast fitness was no more than 0.5.

In the case of U7C U32C U53C, the yeast fitness was found to be 0.536.

Regarding U7C U47C, the yeast fitness worked out at 0.895.

Consider U7C A15G A20U C24G U35C A36C C66U, for which the yeast fitness is no more than 0.5.

Consider U7C C29G G44C, for which the yeast fitness is 0.567.

Take U7C C24A G68A: the yeast fitness was no more than 0.5.

U7C U13C C24U C49U: the yeast fitness is no more than 0.5.

With U7C C31U, the yeast fitness came to 0.954.

Take U7C C31G: the yeast fitness turned out to be 0.81.

Take U7C A36G A43U: the yeast fitness turned out to be 0.535.

Take U7C G18C G38C C62A: the yeast fitness is no more than 0.5.

Regarding U7G A14G U59A, the yeast fitness stood at 0.542.

For the variant U7C A15G G18C C49U, the yeast fitness is no more than 0.5.

As to U7C A40U, the yeast fitness came out at 0.793.

As to U7C A40G, the yeast fitness is 0.822.

Take U7C G10C C46U: the yeast fitness was found to be 0.523.

In the case of U7C A15G A20U C24G U35C A36C C61A, the yeast fitness was no more than 0.5.

For the variant U7C C30U G44A G56A, the yeast fitness stood at 0.522.

For U7C U47G U59A C66A A70C, the yeast fitness is no more than 0.5.

Turning to U7C A36U G50C C60A G63A, the yeast fitness was no more than 0.5.

For the variant U7C A14C A21C C46A, the yeast fitness was no more than 0.5.

Regarding U7C C11A C30G, the yeast fitness was no more than 0.5.

Consider U7C C29G G67C, for which the yeast fitness was determined as 0.651.

U7C G18C C55G: the yeast fitness was no more than 0.5.

Turning to U7C U64G A69C, the yeast fitness was 0.603.

With U7C U54C C55G, the yeast fitness amounted to 0.655.

On to U7C U64A G68U, for which the yeast fitness was no more than 0.5.

For the variant U7C U16A, the yeast fitness was found to be 0.812.

For U7C A21G C29A G48C, the yeast fitness stood at 0.555.

Regarding U7C C22G C24A G25C, the yeast fitness is no more than 0.5.

With U7C A14G G25A A43G A69C, the yeast fitness is no more than 0.5.

Regarding U7C C22U C29G, the yeast fitness is no more than 0.5.

With U7C C61G, the yeast fitness is 0.634.

Take U7C C61U: the yeast fitness is 0.959.

As to U7C A15C G38A A45G G52A C61G, the yeast fitness was 0.558.

With U7C C49A G67A, the yeast fitness is no more than 0.5.

U7C G51C A57G: the yeast fitness was no more than 0.5.

With U7C G9A A20U A36G C55G, the yeast fitness is no more than 0.5.

For U7C G18C A37G G51C, the yeast fitness was found to be 0.697.

On to U7C A37C, for which the yeast fitness turned out to be 0.862.

On to U7C A37G, for which the yeast fitness stood at 0.666.

Consider U7C U19A C31U C49U, for which the yeast fitness is 0.678.

Take U7C A57C: the yeast fitness was 0.612.

As to U7C A57G, the yeast fitness was found to be 0.842.

With U7C G12A U13C U26C C60U, the yeast fitness is no more than 0.5.

Take U7C A14C A70C: the yeast fitness was 0.594.

Regarding U7C G41A A42C, the yeast fitness is 0.543.

On to U7C U59G C60A G68U, for which the yeast fitness was no more than 0.5.

Regarding U7C C11A C33A A36C G63C C66G, the yeast fitness is no more than 0.5.

For U7C A20G C30A, the yeast fitness was no more than 0.5.

U7C U16C C29U: the yeast fitness is no more than 0.5.

As for U7A U54C, the yeast fitness came out at 0.734.

For the variant U7C A37U G39C A43U C55G, the yeast fitness was no more than 0.5.

U7C A14G: the yeast fitness is 0.86.

With U7C A14C, the yeast fitness was 0.679.

The record behind these values is the RNAGym collection of RNA variant scans (doi:10.1126/science.aae0568).
